Ecoli rRNA inh: inhibits bacterial ribosomal RNA function over humanized ribosomes; E. coli WT GFP vs humanized-ribosome RFP mutants, fluorescence, 24 h; stronger effect = lower value; DMSO median 0, no signal -100; GFP signal change (wild-type ribosome), % (no concentration beside the values); 1.6% of 350,000 active; AID 720706;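 active = significant combined selectivity score with lowered wild-type GFP, culture density cut under 30%, mutant RFP and density less affected; inactive = any of these conditions unmet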
PfHsp90 set2: reduces growth (ATP signal) of yeast expressing P. falciparum Hsp90 | inhibition, % at 9.4 µM | S. cerevisiae expressing PfHsp90, BacTiter-Glo ATP, 48 h; yeast lacking PDR1 and PDR3 efflux regulators | 0.32% of 310,000 active | AID 504621;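 active = every replicate shows inhibition above about 80%, whatever the replicate mean, limit read from the data; inconclusive = mean inhibition reaches the set limit but some replicate falls short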;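 note: 0% = DMSO neutral controls and 100% = 20 µM radicicol positive controls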
MLL AF4-AF9 inh: inhibitors of human MLL-AF4/AF9 interaction; inhibition, % at 10 µM; 0.47% of 350,000 active; AID 651704; AlphaScreen, biotin-AF4 peptide binding to FLAG-AF9;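 active = every replicate reaching a set inhibition limit, whatever the replicate mean, cut at about 25% in these data; inconclusive = mean inhibition reaches that limit but some replicates miss it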;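 note: 0% = plate neutral control median and 100% = total signal loss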
Target sequence (P42568 whole entry, looked up): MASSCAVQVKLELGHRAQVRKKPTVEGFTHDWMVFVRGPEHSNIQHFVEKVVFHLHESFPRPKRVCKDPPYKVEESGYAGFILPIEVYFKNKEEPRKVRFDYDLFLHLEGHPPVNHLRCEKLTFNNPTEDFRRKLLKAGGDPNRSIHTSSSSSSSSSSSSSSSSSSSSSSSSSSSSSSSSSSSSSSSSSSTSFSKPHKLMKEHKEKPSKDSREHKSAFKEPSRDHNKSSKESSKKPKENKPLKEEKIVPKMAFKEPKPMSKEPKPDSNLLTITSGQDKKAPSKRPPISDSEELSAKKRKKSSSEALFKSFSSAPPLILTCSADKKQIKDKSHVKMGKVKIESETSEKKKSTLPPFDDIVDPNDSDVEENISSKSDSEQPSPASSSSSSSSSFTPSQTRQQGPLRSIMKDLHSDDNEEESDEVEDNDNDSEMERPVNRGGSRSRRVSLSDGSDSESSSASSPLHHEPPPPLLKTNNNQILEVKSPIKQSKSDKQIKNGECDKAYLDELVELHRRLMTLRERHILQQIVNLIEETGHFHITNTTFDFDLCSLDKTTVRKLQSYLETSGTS
Cneo AK release: Cryptococcus neoformans lysis via adenylate kinase release; C. neoformans lysis, adenylate kinase release luminescence, 4 h; normalised: neutral wells 0, clomiphene wells 100; lysis activity, % at 15 µM; 0.2% of 360,000 active;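 active = mean lysis activity across replicates of at least 80%, whatever share of replicates individually reach that level; inactive = mean lysis activity below 80%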
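Assay system: log-phase C. neoformans yeast / Quantity: yeast cell density of 5 × 10^6 cells/mL / Medium: fresh YPD growth medium / Compound: single dose / Timing: static 4 h at 37 °C with compound, 1 h detection / Measured by: adenylate kinase release luminescence / Read-out: lysis from increased AK signal / Benchmarks: Clomiphene as positive lysis control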
DENV2 CPE rescue: inhibitors of DENV2 cytopathic effect; DENV2-infected cells, cytopathic effect rescue, plate reader; CPE inhibition, % at 9.99 µM; AID 651640; 1.7% of 350,000 active; in the data active = CPE inhibition above about 20%, passing the limit was not always enough; inconclusive = no clear call, values can overlap the other calls; tested in BHK-21 cells;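 note: 0% = median of neutral control wells and 100% = median of positive control wells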
S100A4 MyoIIA: S100A4-myosin IIA interaction inhibition; S100A4/TAMRA-MyoIIA peptide fluorescence polarization; inhibition, % at 10.7 µM; 0.14% of 360,000 active; P26447;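 active = mean inhibition of at least 70% across replicates, with every replicate also reaching that level; inconclusive = mean inhibition reaches 70% but some replicates fall short; inactive = mean inhibition below 70%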
Target sequence (P26447 whole entry, looked up): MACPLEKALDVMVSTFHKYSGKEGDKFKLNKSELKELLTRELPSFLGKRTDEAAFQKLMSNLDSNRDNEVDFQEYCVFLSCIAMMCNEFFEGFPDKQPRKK
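Material: human S100A4 monomer with TAMRA-labelled myosin IIA peptide; buffer or medium: HEPES pH 7.2 with CaCl2, KCl, NaCl, DTT, Triton; compound dosing: one concentration per compound; schedule: 5 min incubation before reading; benchmarks: neutral control DMSO, positive control TFP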
* = called active by the depositor; ! = a repeat was not active. An excerpt weighted towards active compounds, which were near 3.2% of everything screened.

How did O=C(COc1ncnc2ccccc12)Nc1cccc(S(=O)(=O)N2CCOCC2)c1 do in these assays?
PfHsp90 set2: -1; Cneo AK release: 2

What do the screens show for `CC[N+](CC)(CC)CCOc1ccc(/C=C/c2ccccc2)cc1`?
Ecoli rRNA inh: -53; PfHsp90 set2: 32; MLL AF4-AF9 inh: 13; Cneo AK release: -1; DENV2 CPE rescue: -5; S100A4 MyoIIA: 2

Results for C[C@H]1CN([C@@H](C)CO)C(=O)c2cc(NC(=O)Cn3cnnn3)ccc2O[C@@H]1CN(C)Cc1ccc(Cl)c(Cl)c1 ?
Ecoli rRNA inh: -4; MLL AF4-AF9 inh: -19; Cneo AK release: 3; DENV2 CPE rescue: 6; S100A4 MyoIIA: 1

How did O=C(CCN1CCCCC1)N[C@@H]1CC[C@@H](CCNS(=O)(=O)c2ccccc2)O[C@@H]1CO do in these assays?
Ecoli rRNA inh: 2; MLL AF4-AF9 inh: 1; Cneo AK release: 67; DENV2 CPE rescue: -6; S100A4 MyoIIA: 23

What do the screens show for `O=C(Cc1ccccc1)N[C@@H]1C=C[C@H](CC(=O)N2CCOCC2)O[C@@H]1CO`?
Ecoli rRNA inh: 0; MLL AF4-AF9 inh: 3; Cneo AK release: 4; DENV2 CPE rescue: 7; S100A4 MyoIIA: -2

How did O=C(CN1CCOCC1)NCC[C@H]1CC[C@H](NC(=O)Cc2ccccn2)[C@@H](CO)O1 do in these assays?
Ecoli rRNA inh: 1; MLL AF4-AF9 inh: -1; Cneo AK release: -4; DENV2 CPE rescue: 24*; S100A4 MyoIIA: -2

What do the screens show for `O=C(C[C@@H]1C[C@@H]2c3cc(NC(=O)c4ccc5c(c4)OCO5)ccc3O[C@@H]2[C@@H](CO)O1)NC1CCCC1`?
Ecoli rRNA inh: -3; MLL AF4-AF9 inh: 2; Cneo AK release: 0; DENV2 CPE rescue: 34*; S100A4 MyoIIA: 14

Results for Cc1sc2ncn(CC(=O)Nc3ccccc3F)c(=O)c2c1-c1ccccc1 ?
Ecoli rRNA inh: -28*; PfHsp90 set2: 14; MLL AF4-AF9 inh: 0; Cneo AK release: 3; DENV2 CPE rescue: -4; S100A4 MyoIIA: -9

Results for CC[C@]1(C(=O)OC)[C@H]2C(=O)N(Cc3ccccc3)C(=O)[C@H]2[C@H]2CN=C(SCc3ccc(C(=O)OC)cc3)N21 ?
Ecoli rRNA inh: -26*; PfHsp90 set2: 5; MLL AF4-AF9 inh: 2; Cneo AK release: 2; DENV2 CPE rescue: -1; S100A4 MyoIIA: 57

Results for CCCOc1ccc(CC(=O)NNC(=S)Nc2ccccc2)cc1Br ?
PfHsp90 set2: 19; Cneo AK release: 0

What do the screens show for `Cn1cnc(S(=O)(=O)N2CC[C@@H]3[C@H](CO)Nc4ccc(C#Cc5ccc(F)cc5)cc4[C@@H]32)c1`?
Ecoli rRNA inh: -9; MLL AF4-AF9 inh: 2; Cneo AK release: -1; DENV2 CPE rescue: 27*; S100A4 MyoIIA: 13

What do the screens show for `CN(C)CC(=O)N[C@H]1CC[C@@H](CCNC(=O)C2CCC2)O[C@H]1CO`?
Ecoli rRNA inh: 4; MLL AF4-AF9 inh: 0; Cneo AK release: 0; DENV2 CPE rescue: -8; S100A4 MyoIIA: 2

How did O=C(N[C@H]1CCC(=O)N(CCSc2ccc(Br)cc2)CC1)OCc1ccccc1 do in these assays?
Ecoli rRNA inh: -17; PfHsp90 set2: -9; MLL AF4-AF9 inh: -1; Cneo AK release: 1; DENV2 CPE rescue: -2; S100A4 MyoIIA: -4

How did COc1ccc([C@H]2CC(=O)C=C(c3ccc4cc[nH]c4c3)C2)cc1 do in these assays?
Ecoli rRNA inh: -2; PfHsp90 set2: 5; MLL AF4-AF9 inh: 4; Cneo AK release: 1; DENV2 CPE rescue: 66*; S100A4 MyoIIA: -9

What do the screens show for `O=C(/C=C/c1ccc(S(=O)(=O)NCc2ccco2)cc1)NCc1ccccc1Cl`?
Ecoli rRNA inh: -27*; PfHsp90 set2: 6; MLL AF4-AF9 inh: 3; DENV2 CPE rescue: -5; S100A4 MyoIIA: 0

What do the screens show for `COc1ccc(-c2ccc([C@H]3[C@H]4CN(S(=O)(=O)c5cccs5)CCCCN4[C@H]3CO)cc2)cc1`?
Ecoli rRNA inh: -1; MLL AF4-AF9 inh: -4; Cneo AK release: 0; DENV2 CPE rescue: -10; S100A4 MyoIIA: -1

Results for C[C@@H]1CN([C@@H](C)CO)C(=O)c2cc(N(C)C)ccc2O[C@H]1CN(C)Cc1ccccc1 ?
Ecoli rRNA inh: 2; MLL AF4-AF9 inh: -3; Cneo AK release: -6; DENV2 CPE rescue: inconclusive; S100A4 MyoIIA: -5

What do the screens show for `COCC#Cc1cnc2c(c1)C(=O)N([C@H](C)CO)C[C@@H](C)[C@H](CN(C)Cc1ccc3c(c1)OCO3)O2`?
Ecoli rRNA inh: 5; MLL AF4-AF9 inh: -1; Cneo AK release: 5; DENV2 CPE rescue: 6; S100A4 MyoIIA: 0

What do the screens show for `C[C@@H]1CN([C@@H](C)CO)C(=O)CCCn2cc(nn2)CO[C@@H]1CN(C)C(=O)Nc1ccccc1C(F)(F)F`?
Ecoli rRNA inh: 0

Results for CCNC(=O)[C@H]1[C@H](CO)[C@H]2Cn3c(ccc(-c4ccc(F)cc4)c3=O)[C@@H]1N2C ?
Ecoli rRNA inh: 1; MLL AF4-AF9 inh: -2; Cneo AK release: -1; DENV2 CPE rescue: -2; S100A4 MyoIIA: 138*

What do the screens show for `Nc1cc(-c2ccncc2)c[nH]c1=O`?
Ecoli rRNA inh: 7; PfHsp90 set2: 0; MLL AF4-AF9 inh: -9; Cneo AK release: 1; DENV2 CPE rescue: -1; S100A4 MyoIIA: 152*!

What do the screens show for `C[C@H]1CN([C@@H](C)CO)C(=O)c2cc(NC(=O)CCCCCC(=O)Nc3ccccc3N)ccc2O[C@@H]1CN(C)S(=O)(=O)c1ccc(F)cc1`?
Ecoli rRNA inh: -1; MLL AF4-AF9 inh: -2; DENV2 CPE rescue: 11; S100A4 MyoIIA: 0

Results for CC1(C(=O)NS(=O)(=O)c2ccc(Cl)s2)CCN1C(=O)C1(c2ccccc2)CCCC1 (stereo not drawn) ?
Ecoli rRNA inh: -31*; MLL AF4-AF9 inh: 5; Cneo AK release: -1; DENV2 CPE rescue: 3; S100A4 MyoIIA: 3

What do the screens show for `COc1ccc(NC(=O)Nc2ccc3c(c2)CC(=O)N([C@H](C)CO)C[C@@H](C)[C@H](CN(C)S(=O)(=O)c2ccc(C)cc2)O3)cc1`?
Ecoli rRNA inh: -3; MLL AF4-AF9 inh: 0; DENV2 CPE rescue: 34*; S100A4 MyoIIA: 0

What do the screens show for `COc1cccc(-c2ccc([C@H]3[C@@H](CO)N4CCCCN(Cc5cncnc5)C[C@H]34)cc2)c1`?
Ecoli rRNA inh: 2; MLL AF4-AF9 inh: 5; Cneo AK release: -2; DENV2 CPE rescue: 38*; S100A4 MyoIIA: -6

What do the screens show for `Cc1ccc(NC(=O)N(CCCN2CCOCC2)Cc2cccnc2)cc1C`?
Ecoli rRNA inh: 15; PfHsp90 set2: -9; MLL AF4-AF9 inh: 39*; Cneo AK release: 0; DENV2 CPE rescue: -5; S100A4 MyoIIA: -8
